Measurements reported in ChEMBL document CHEMBL1131157, “Potent and selective non-cysteine-containing inhibitors of protein farnesyltransferase” (J Med Chem, 1998).

Columns and labels:
[1] = target: Protein farnesyltransferase (Bos taurus, UniProt P29702+P49355); assay: In vitro inhibition of farnesyltransferase from bovine brain
[2] = system: NIH3T3; assay: (§1) Inhibition of Ha-Ras processing in NIH3T3 Ras transformed cells.; format: functional, cell-based, Homo sapiens; settings: Mus musculus
How it was run: (§2)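 Subconfluent Ras-transformed NIH3T3 cells dosed with compounds; lysates boiled 5 min in Laemmli buffer, resolved on 15% Tris-glycine gel, blotted to nitrocellulose, probed with anti-Ras antibody Y13-238; bands by ECL, quantified by densitometry. Single determinations unless limits given; assay reliability ±50-100%.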

[3] = system: NIH3T3; assay: as §1; format: functional, Homo sapiens; settings: Mus musculus, read-out: ED50 (the source's name); how it was run: as §2

Row | Structure (SMILES) | IC50 [1] [nM] | EC50 [2] [nM] | EC50 [3] [nM]
1 | CSCC[C@H](NC(=O)c1ccc(COc2cccnc2)cc1-c1ccccc1C)C(=O)O | 0.4 | 350 | 
2 | NC(=O)CC[C@H](NC(=O)c1ccc(COc2cccnc2)cc1-c1ccccc1)C(=O)O | 48 |  | 
3 | COc1ccc(-c2cc(COc3cccnc3)ccc2C(=O)N[C@@H](CCSC)C(=O)O)cc1 | 230 |  | 
4 | CSCC[C@H](NC(=O)c1ccc(NC(=O)c2ccccn2)cc1-c1ccccc1)C(=O)O | > 1000 |  | 
5 | CSCC[C@H](NC(=O)c1ccc(NC(=O)c2cccnc2)cc1-c1ccccc1C)C(=O)O | 1.6 |  | 
6 | CSCC[C@H](NC(=O)c1ccc(COc2cccnc2)cc1-c1ccccc1)C(=O)O | 4.3 | 5000 | 
7 | COC(=O)[C@H](CCSC)NC(=O)c1ccc(NC[C@@H](N)CS)cc1-c1ccccc1 |  |  | 200
8 | CSCC[C@H](NC(=O)c1ccc(NC(=O)c2cccnc2)cc1-c1ccccc1)C(=O)O | 70 | 50000 | 
9 | CSCC[C@H](NC(=O)c1ccc(COc2cccnc2)cc1-c1ccccc1C(F)(F)F)C(=O)O | 0.5 | 300 | 
10 | CSCC[C@H](NC(=O)c1ccc(NC[C@@H](N)CS)cc1-c1ccccc1)C(=O)O |  |  | 1000
11 | CSCC[C@H](NC(=O)c1ccc(CSc2cccnc2)cc1-c1ccccc1)C(=O)O | 10 | 10000 | 
12 | CCCC[C@H](NC(=O)c1ccc(COc2cccnc2)cc1-c1ccccc1)C(=O)O | > 1000 |  | 

More lines, main results first:

Row | IC50 [1] [nM] | Structure (SMILES) | EC50 [2] [nM] | EC50 [3] [nM]
13 | 6.6 | CSCC[C@H](NC(=O)c1ccc(OCc2cccnc2)cc1-c1ccccc1)C(=O)O |  | 
14 | 12 | COc1cccc(-c2cc(COc3cccnc3)ccc2C(=O)N[C@@H](CCSC)C(=O)O)c1 |  | 
15 | 160 | CSCC[C@@H](C(=O)O)N(C)C(=O)c1ccc(CNc2cccnc2)cc1-c1ccccc1 |  | 100000
16 | 17 | CS(=O)(=O)CC[C@H](NC(=O)c1ccc(CNc2cccnc2)cc1-c1ccccc1)C(=O)O |  | 100000
17 | > 1000 | CSC[C@H](NC(=O)c1ccc(COc2cccnc2)cc1-c1ccccc1)C(=O)O |  | 
18 | 20 | CSCC[C@H](NC(=O)c1ccc(NCc2cccnc2)cc1-c1ccccc1)C(=O)O | 40000 | 
19 | 6.8 | CSCC[C@H](NC(=O)c1ccc(CNc2cccnc2)cc1-c1ccccc1)C(=O)O | 10000 | 
20 | 360 | CSCC[C@H](NC(=O)c1ccc(COc2cccnc2)cc1-c1ccc(C)cc1)C(=O)O |  | 
21 | 140 | CSCC[C@@H](NC(=O)c1ccc(CNc2cccnc2)cc1-c1ccccc1)C(=O)O |  | 
22 | 1000 | COCC[C@H](NC(=O)c1ccc(COc2cccnc2)cc1-c1ccccc1)C(=O)O |  | 
23 | 5.4 | CSCC[C@H](NC(=O)c1ccc(COc2cccnc2)cc1-c1cccc(C)c1)C(=O)O |  | 
24 | 550 | CSCC[C@H](NC(=O)c1ccc(CS(=O)(=O)c2cccnc2)cc1-c1ccccc1)C(=O)O |  | 
25 | 1.5 | CSCC[C@H](NC(=O)c1ccc(NCc2cccnc2)cc1-c1ccccc1C)C(=O)O |  | 
26 | 0.35 | CCc1ccccc1-c1cc(COc2cccnc2)ccc1C(=O)N[C@@H](CCSC)C(=O)O | < 100 | 
27 | > 1000 | CSCC[C@H](NC(=O)c1ccc(NC(=O)c2ccncc2)cc1-c1ccccc1)C(=O)O |  | 
28 | 0.69 | CSCC[C@H](NC(=O)c1ccc(CSc2cccnc2)cc1-c1ccccc1C)C(=O)O |  | 
29 | 0.61 | CSCC[C@H](NC(=O)c1ccc(COc2cccnc2)cc1-c1ccccc1Cl)C(=O)O | 400 | 
30 | 3.3 | COc1ccccc1-c1cc(COc2cccnc2)ccc1C(=O)N[C@@H](CCSC)C(=O)O | 10000 | 
